The values below come from ChEMBL document CHEMBL1153804, “Optimization of a series of quinazolinone-derived antagonists of CXCR3” (Bioorg Med Chem Lett, 2009).

Calls of active or inactive are those of the source. No cut-off for these calls is given here.

Data set [1] has as its target T1, C-X-C chemokine receptor type 3 (Homo sapiens, UniProt P49682).
T1 sequence (P49682 whole entry): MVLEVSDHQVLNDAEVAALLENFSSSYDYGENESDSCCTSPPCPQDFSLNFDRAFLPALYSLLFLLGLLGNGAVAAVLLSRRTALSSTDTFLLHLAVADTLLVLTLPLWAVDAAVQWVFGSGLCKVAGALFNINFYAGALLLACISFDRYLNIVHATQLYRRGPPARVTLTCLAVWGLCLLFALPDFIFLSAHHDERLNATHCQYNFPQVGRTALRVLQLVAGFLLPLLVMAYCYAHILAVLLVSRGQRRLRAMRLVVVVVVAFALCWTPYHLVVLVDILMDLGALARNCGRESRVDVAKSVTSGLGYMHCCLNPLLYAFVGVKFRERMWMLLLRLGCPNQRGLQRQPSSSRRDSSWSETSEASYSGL
Briefly: Displacement of [125I]-1P10 from human CXCR3 expressed in human PBMC after 2 hrs by scintillation counting in plasma. A digest of the protocol:
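[125I]-IP10 displacement from CXCR3 on PBMC: cells co-incubated with antagonist and recombinant human [125I]-IP10 for 2 h at room temperature in EDTA-anticoagulated human plasma (from frozen stocks) in place of RPMI buffer. Filter harvest and scintillation counting; IC50 values are means of three experiments.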
On the technique in general: Displacement assays read how much labelled ligand stays bound in the presence of the test substance.

Data set [2] deals with T2, C-X-C chemokine receptor type 3 (Mus musculus, UniProt O88410).
T2 sequence (O88410 whole entry): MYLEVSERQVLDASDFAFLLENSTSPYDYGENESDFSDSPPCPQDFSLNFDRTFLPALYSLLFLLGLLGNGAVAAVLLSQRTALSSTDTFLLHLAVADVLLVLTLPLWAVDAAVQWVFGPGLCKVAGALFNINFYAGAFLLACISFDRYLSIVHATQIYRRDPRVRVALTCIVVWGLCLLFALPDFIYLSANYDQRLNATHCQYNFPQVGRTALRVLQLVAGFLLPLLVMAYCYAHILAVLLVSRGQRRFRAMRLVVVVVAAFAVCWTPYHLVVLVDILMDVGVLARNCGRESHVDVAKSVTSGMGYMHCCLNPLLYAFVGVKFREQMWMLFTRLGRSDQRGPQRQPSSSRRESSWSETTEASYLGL
Kind of data set: Displacement of [125I]-IP10 from mouse CXCR3 expressed in human PBMC after 2 hrs in RPMI buffer by scintillation counting. A digest of the protocol:
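PBMC bearing CXCR3 were co-incubated with antagonist and recombinant human [125I]-IP10 for 2 h at room temperature in RPMI-1640 (no phenol red) with 0.5% BSA. Cells were harvested onto filter plates and bound radioactivity was counted by scintillation. IC50 values are means of three experiments.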

A short description of data set [3]: Clearance in mouse at 0.5 mg/kg, iv. The data set is classed as ADME, organism-based. As to conditions: in vivo. The arrangement: dose 0.5 mg/kg, route intravenous.
Data set [4] in a line: Clearance in dog at 1 mg/kg, iv. It is filed as ADME, organism-based, Canis lupus familiaris. Details: dose 1 mg/kg, route intravenous. The note with it: in vivo.
A short description of data set [5]: Clearance in cynomolgus monkey at 1 mg/kg, iv. It is filed as ADME, organism-based, Macaca fascicularis. The arrangement: dose 1 mg/kg, route intravenous. As to conditions: in vivo.
Data set [6] in a line: Mean residence time in dog at 1 mg/kg, iv. The data set is classed as ADME, organism-based, Canis lupus familiaris. The arrangement: dose 1 mg/kg, route intravenous. As to conditions: in vivo.
Data set [7] is described as follows: Volume of distribution at steady state in mouse at 0.5 mg/kg, iv. It is filed as ADME, organism-based. The arrangement: dose 0.5 mg/kg, route intravenous. The note with it: in vivo, read-out: Vdss.
Data set [8] can be described thus: Volume of distribution at steady state in dog at 1 mg/kg, iv. Details: dose 1 mg/kg, route intravenous. As to conditions: in vivo, read-out: Vdss. The data set is classed as ADME, organism-based, Canis lupus familiaris.
Data set [9] can be described thus: Volume of distribution at steady state in cynomolgus monkey at 1 mg/kg, iv. The arrangement: dose 1 mg/kg, route intravenous. It is filed as ADME, organism-based, Macaca fascicularis. The note with it: in vivo, read-out: Vdss.
Data set [10] is described as follows: Oral bioavailability in mouse at 2 mg/kg. The note with it: in vivo. The data set is classed as ADME, organism-based.
A short description of data set [11]: Oral bioavailability in dog at 2.5 mg/kg. It is filed as ADME, organism-based, Canis lupus familiaris. As to conditions: in vivo.
For the next data set, the system named is Mus musculus. Briefly: Effect on bleomycin-induced cellular recruitment in sc dosed mouse assessed as inhibition of cellular infiltration measured 6 days after bleomycin challenge. The data set is classed as functional, organism-based.
For a further data set, the target named is Cytochrome P450 2D6 (Homo sapiens, UniProt P10635). Briefly: Inhibition of CYP2D6. The data set is classed as ADME.
Sequence of Cytochrome P450 2D6 (P10635 whole entry): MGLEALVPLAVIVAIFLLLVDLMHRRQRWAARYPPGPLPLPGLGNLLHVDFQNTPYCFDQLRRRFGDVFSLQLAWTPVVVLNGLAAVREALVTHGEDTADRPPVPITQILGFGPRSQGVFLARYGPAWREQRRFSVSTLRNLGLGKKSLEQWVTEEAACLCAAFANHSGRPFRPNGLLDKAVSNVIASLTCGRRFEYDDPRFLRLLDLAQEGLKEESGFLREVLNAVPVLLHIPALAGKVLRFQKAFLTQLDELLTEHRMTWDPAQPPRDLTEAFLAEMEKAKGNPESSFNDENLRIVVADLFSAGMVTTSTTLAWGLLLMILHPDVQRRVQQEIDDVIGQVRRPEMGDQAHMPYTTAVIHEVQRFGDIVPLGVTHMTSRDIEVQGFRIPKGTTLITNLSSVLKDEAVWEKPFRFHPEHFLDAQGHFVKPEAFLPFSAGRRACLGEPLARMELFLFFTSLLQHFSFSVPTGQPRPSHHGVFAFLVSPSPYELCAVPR
The next data set has as its system Blood. Briefly: Drug level in bleomycin-induced mouse blood at 0.3 mg/mL, sc. The data set is classed as ADME, tissue-based.

Turning to `CCS(=O)(=O)CCN(C(=O)Cc1ccc(F)c(C(F)(F)F)c1)[C@H](C)c1nc2ncccc2c(=O)n1-c1ccc(OCC(F)(F)F)cc1`, the IC50 came to 6 nM in data set [1] and 3 nM in [2]. For the same compound, the clearance in data set [3] was 13 mL/min/kg; in data set [4] it was 7.5 mL/min/kg; in [5] it was 14.5 mL/min/kg. The MRT in data set [6] stood at 2.5 h. In addition, the results for the Vd in data set [7], in [8] and in data set [9] were 0.8 L/kg, 1.1 L/kg and 1.4 L/kg, respectively. The bioavailability in [10] is 84%; in data set [11] it was 25%. The result with Mus musculus was Active. The result at Cytochrome P450 2D6 was Active. The Drug uptake with Blood was 6 ng/mL.

What is called IC50 is the concentration at which inhibition is half-maximal. In general, clearance refers to the volume of plasma or blood freed of the substance per unit of time. The term MRT denotes a mean duration of stay, worked out from the concentration-time curve. In general, bioavailability refers to the share of a dose that reaches the circulation, judged against a reference dose that is usually intravenous.
